Data from ChEMBL document CHEMBL2384974, “Discovery and synthesis of novel 4-aminopyrrolopyrimidine Tie-2 kinase inhibitors for the treatment of solid tumors” (Bioorg Med Chem Lett, 2013).
Values after ≈ are worked out from the molar mass of the structure shown. Blank lines part the entries; values can stand above or below the molecule they belong to. Active and inactive are the calls of the source. The calls are words filed in the database; no cut-off is given here.

Columns and labels:
Angiopoietin-1 receptor [1] = target: T1, Angiopoietin-1 receptor (Homo sapiens, UniProt Q02763); assay: Inhibition of GST-fused TIE2 (unknown origin) using poly[Glu:Tyr] as substrate assessed as phosphotyrosine level by ELISA
T1 sequence (Q02763 whole entry, the tested form may be a part): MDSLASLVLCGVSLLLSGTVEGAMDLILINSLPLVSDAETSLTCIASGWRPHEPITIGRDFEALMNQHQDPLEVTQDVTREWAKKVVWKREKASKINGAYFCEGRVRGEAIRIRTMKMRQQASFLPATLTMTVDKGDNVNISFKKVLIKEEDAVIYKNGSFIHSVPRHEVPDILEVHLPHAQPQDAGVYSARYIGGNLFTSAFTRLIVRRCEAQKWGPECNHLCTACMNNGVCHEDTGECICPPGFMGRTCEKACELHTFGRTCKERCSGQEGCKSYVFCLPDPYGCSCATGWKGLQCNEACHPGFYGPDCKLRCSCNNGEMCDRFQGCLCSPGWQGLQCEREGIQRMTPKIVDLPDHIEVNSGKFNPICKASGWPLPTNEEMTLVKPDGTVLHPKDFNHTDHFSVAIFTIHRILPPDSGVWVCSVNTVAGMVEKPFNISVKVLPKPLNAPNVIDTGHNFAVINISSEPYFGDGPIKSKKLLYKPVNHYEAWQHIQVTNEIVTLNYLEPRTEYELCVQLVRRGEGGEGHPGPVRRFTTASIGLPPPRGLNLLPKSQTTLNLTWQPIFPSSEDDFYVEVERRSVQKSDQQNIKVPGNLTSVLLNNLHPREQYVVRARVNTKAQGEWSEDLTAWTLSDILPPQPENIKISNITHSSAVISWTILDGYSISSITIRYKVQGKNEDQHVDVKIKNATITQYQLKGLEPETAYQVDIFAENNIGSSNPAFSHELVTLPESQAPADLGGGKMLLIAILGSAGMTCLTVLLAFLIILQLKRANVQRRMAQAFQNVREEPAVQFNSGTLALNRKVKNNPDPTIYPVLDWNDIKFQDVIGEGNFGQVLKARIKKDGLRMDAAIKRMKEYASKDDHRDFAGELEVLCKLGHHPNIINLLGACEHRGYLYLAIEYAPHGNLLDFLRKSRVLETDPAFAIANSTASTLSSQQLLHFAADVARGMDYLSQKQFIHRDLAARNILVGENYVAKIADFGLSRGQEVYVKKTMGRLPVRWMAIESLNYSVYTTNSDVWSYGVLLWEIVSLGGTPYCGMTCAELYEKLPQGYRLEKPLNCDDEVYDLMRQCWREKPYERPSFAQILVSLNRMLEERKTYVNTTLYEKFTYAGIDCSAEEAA
In short: (§1)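 ELISA on poly-Glu-Tyr-coated plates using a GST-Tie-2 kinase fusion protein and 100 µM ATP. Phosphorylated product was detected with HRP-conjugated anti-phosphotyrosine monoclonal antibody (PY20). For reversibility, enzyme was preincubated with compound for 15 min before ATP was added. Kinetics were run with titrated ATP.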

[2] = target: Epidermal growth factor receptor (Homo sapiens, UniProt P04626+P00533+Q15303+P21860); assay: Inhibition of human EGFR extracellular domain/TIE2 intracellular domain transfected in mouse NIH/3T3 cells assessed as phosphotyrosine level preincubated for 60 mins followed by EGF stimulation by DELFIA assay; assay type: cell-based; conditions: nih3t3
In short: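 NIH/3T3 fibroblasts stably transfected with a chimera of human EGFR extracellular domain and human Tie-2 intracellular domain. Cells were exposed to compound for 60 min, stimulated with EGF, then fixed. Phosphotyrosine was read with an Eu-labeled antibody by DELFIA. In washout runs, medium was replaced with fresh medium and cells were stimulated at set times.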

[3] = Metabolic stability in rat liver microsomes assessed as hepatic extraction ratio; assay type: ADME, Microsome; conditions: read-out: ERH
[4] = Efflux ratio of permeability across basolateral to apical side over apical to basolateral side in human Caco2 cells expressing p-gp; assay type: ADME, cell-based; conditions: Caco-2
[5] = target: Proto-oncogene tyrosine-protein kinase Src (Homo sapiens, UniProt P12931); assay: Inhibition of SRC (unknown origin)
Proto-oncogene tyrosine-protein kinase Src, sequence (P12931 2-536 limits assumed): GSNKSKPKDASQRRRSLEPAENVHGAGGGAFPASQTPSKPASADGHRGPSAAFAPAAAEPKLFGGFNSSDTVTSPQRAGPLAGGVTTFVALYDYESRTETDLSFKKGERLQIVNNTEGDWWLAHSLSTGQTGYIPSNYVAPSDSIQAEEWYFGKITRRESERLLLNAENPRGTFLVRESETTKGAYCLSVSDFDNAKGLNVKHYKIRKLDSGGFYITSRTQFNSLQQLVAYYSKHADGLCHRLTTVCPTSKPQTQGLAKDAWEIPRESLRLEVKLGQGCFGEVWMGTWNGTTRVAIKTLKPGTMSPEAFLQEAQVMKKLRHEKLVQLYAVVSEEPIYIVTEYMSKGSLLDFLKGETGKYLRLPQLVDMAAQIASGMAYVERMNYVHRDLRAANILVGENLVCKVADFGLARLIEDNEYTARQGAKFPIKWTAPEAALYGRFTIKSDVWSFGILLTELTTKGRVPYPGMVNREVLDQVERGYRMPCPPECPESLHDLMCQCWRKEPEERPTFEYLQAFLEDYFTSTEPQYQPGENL

[6] = target: Tyrosine-protein kinase Lck (Homo sapiens, UniProt P06239); assay: Inhibition of LCK (unknown origin)
Tyrosine-protein kinase Lck, sequence (P06239 whole entry): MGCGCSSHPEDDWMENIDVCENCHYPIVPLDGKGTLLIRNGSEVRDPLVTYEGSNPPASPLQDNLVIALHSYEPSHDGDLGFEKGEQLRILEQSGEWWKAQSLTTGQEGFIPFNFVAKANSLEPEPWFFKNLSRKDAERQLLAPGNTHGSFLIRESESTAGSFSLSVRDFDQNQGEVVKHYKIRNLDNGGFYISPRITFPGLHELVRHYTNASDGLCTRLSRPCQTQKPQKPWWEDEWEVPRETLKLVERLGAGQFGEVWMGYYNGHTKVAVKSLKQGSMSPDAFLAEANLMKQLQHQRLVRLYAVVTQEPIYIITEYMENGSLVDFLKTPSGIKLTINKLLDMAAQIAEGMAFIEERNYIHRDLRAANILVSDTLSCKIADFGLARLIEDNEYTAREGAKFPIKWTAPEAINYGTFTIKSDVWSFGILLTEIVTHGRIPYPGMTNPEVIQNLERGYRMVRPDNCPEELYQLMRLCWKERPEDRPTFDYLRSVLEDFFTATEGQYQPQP

Angiopoietin-1 receptor [7] = target: T1, Angiopoietin-1 receptor; assay: Inhibition of TIE2 (unknown origin); in short: as §1
[8] = target: Vascular endothelial growth factor receptor 2 (Homo sapiens, UniProt P35968); assay: Inhibition of KDR (unknown origin)
Vascular endothelial growth factor receptor 2, sequence (P35968 whole entry): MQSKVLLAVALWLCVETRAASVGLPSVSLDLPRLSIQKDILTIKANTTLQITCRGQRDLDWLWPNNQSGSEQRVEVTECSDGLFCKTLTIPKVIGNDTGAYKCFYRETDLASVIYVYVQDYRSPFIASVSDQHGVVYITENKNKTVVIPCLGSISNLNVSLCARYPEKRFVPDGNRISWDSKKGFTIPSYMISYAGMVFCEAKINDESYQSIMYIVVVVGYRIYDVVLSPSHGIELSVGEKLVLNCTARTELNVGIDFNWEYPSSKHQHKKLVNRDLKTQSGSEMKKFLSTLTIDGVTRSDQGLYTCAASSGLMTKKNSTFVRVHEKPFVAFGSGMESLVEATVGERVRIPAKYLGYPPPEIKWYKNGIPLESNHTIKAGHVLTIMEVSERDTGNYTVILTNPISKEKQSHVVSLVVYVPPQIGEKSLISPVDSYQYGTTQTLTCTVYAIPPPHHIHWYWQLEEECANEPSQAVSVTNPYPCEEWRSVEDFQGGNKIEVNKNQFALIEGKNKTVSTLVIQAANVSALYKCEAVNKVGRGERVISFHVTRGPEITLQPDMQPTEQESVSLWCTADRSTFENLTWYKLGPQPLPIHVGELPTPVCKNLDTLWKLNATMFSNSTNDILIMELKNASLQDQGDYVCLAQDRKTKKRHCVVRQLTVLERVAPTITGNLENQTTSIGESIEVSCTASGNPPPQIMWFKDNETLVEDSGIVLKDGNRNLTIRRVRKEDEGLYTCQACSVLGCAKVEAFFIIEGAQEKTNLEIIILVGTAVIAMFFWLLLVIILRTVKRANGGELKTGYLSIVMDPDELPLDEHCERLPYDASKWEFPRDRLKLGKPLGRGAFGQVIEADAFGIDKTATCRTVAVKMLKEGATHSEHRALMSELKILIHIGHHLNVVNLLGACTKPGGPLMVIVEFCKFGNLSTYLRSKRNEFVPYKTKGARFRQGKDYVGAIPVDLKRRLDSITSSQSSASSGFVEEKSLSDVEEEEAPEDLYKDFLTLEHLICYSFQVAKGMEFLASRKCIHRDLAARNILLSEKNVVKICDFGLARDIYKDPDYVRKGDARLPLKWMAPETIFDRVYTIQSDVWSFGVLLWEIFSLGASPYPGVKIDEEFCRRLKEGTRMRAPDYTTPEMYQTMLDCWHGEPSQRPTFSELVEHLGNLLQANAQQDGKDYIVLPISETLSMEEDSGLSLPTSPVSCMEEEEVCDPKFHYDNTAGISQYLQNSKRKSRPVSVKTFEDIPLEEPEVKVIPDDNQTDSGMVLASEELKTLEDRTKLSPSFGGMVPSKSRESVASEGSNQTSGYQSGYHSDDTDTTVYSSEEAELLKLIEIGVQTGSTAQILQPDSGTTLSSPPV

Rattus norvegicus = assay: Metabolic stability in Sprague-Dawley rat assessed as hepatic extraction at 4.2 mg/kg, po; assay type: ADME, organism-based; parameters: dose 4.2 mg/kg, route oral; conditions: in vivo
In short: (§2)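 Ultrafasted Sprague–Dawley rats given 4.2 mg/kg as an oral suspension. Cmax, Tmax, hepatic extraction (Eh) and oral bioavailability were derived from systemic plasma levels.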

Mus musculus [9] = assay: Toxicity in mouse xenografted with rat C6 cells lacking human TIE2 assessed as body weight loss at 10 to 33 mg/kg, po after 10 days; assay type: organism-based; parameters: dose 10-33 mg/kg, route oral; conditions: in vivo, 240 h
C6 [10] = assay: Antitumor activity against rat C6 cells lacking human TIE2 xenografted in mouse assessed as tumor growth inhibition at 33 mg/kg, po bid after 10 days; assay type: functional, organism-based; parameters: dose 33 mg/kg
In short: (§3)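 Oral dosing once or twice daily at 10 or 33 mg/kg for 10 days in the C6 rat glioblastoma xenograft model. The C6 line was uninfected parental cells without human Tie-2. Read-out was percent tumor growth inhibition.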

C6 [11] = assay: Antitumor activity against rat C6 cells lacking human TIE2 xenografted in mouse assessed as tumor growth inhibition at 10 mg/kg, po bid after 10 days relative to control; assay type: functional; conditions: C6, 240 h, read-out: TGI; in short: as §3
C6 [12] = assay: Antitumor activity against rat C6 cells lacking human TIE2 xenografted in mouse assessed as tumor growth inhibition at 33 mg/kg, po qd after 10 days relative to control; assay type: functional; conditions: C6, 240 h, read-out: TGI; in short: as §3
[13] = Oral bioavailability in Sprague-Dawley rat at 4.2 mg/kg; assay type: ADME, organism-based; conditions: in vivo; in short: as §2
C6 [14] = assay: Antitumor activity against rat C6 cells lacking human TIE2 xenografted in mouse assessed as tumor growth inhibition at 10 mg/kg, po qd after 10 days relative to control; assay type: functional; conditions: C6, 240 h, read-out: TGI; in short: as §3
[15] = Tmax in Sprague-Dawley rat at 4.2 mg/kg, po; assay type: ADME, organism-based; parameters: dose 4.2 mg/kg, route oral; conditions: in vivo; in short: as §2
[16] = Cmax in Sprague-Dawley rat at 4.2 mg/kg, po; assay type: ADME, organism-based; parameters: dose 4.2 mg/kg, route oral; conditions: in vivo; in short: as §2
[17] = Volume of distribution at steady state in Sprague-Dawley rat at 0.164 mg/kg, iv; assay type: ADME, organism-based; parameters: dose 0.164 mg/kg, route intravenous; conditions: in vivo, read-out: Vdss
In short: (§4)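 Male Sprague–Dawley rats, fed, given a single 0.164 mg/kg IV dose. Clearance, steady-state volume of distribution and half-life were derived from plasma levels.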

[18] = Half life in Sprague-Dawley rat at 0.164 mg/kg, iv; assay type: ADME, organism-based; parameters: dose 0.164 mg/kg, route intravenous; conditions: in vivo; in short: as §4
[19] = Clearance in Sprague-Dawley rat at 0.164 mg/kg, iv; assay type: ADME, organism-based; parameters: dose 0.164 mg/kg, route intravenous; conditions: in vivo; in short: as §4
Mus musculus [20] = assay: Inhibition of human TIE2 phosphorylation expressed in rat C6 cells xenografted in po dosed mouse; assay type: functional, organism-based
In short: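 Ex vivo assay in C6 rat glioblastoma clones overexpressing human Tie-2 from a retroviral construct, after a single oral dose. Frozen tumors were homogenized in lysis buffer and lysates captured on antibody-coated plates, with HRP-labeled antibody detection. Plasma and tumor drug levels were measured by LC–MS.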

[21] = Metabolic stability in human liver microsomes assessed as hepatic extraction ratio; assay type: ADME, Microsome; conditions: read-out: ERH
[22] = Inhibition of cytochrome P450 (unknown origin); assay type: ADME, Homo sapiens
[23] = target: Voltage-gated inwardly rectifying potassium channel KCNH2 (Homo sapiens, UniProt Q12809); assay: Inhibition of human ERG
Homo sapiens = species: Homo sapiens; assay: Inhibition of IKr (unknown origin)
[24] = Mutagenic activity in micronucleus (unknown origin); assay type: ADME
[25] = target: Fibroblast growth factor receptor (Homo sapiens, UniProt P22607+P11362+P22455+P21802); assay: Inhibition of FGFR (unknown origin); assay type: protein assay
Salmonella typhimurium = assay: Mutagenic activity in Salmonella typhimurium by Ames assay; assay type: toxicity, organism-based; conditions: salmonella enterica subsp. enterica serovar typhimurium
[26] = target: Epidermal growth factor receptor (Homo sapiens, UniProt P00533); assay: Inhibition of EGFR (unknown origin)
[27] = Solubility of the compound; assay type: physicochemical
[28] = target: Platelet-derived growth factor receptor beta (Homo sapiens, UniProt P09619); assay: Inhibition of PDGFR (unknown origin)
Platelet-derived growth factor receptor beta, sequence (P09619 whole entry): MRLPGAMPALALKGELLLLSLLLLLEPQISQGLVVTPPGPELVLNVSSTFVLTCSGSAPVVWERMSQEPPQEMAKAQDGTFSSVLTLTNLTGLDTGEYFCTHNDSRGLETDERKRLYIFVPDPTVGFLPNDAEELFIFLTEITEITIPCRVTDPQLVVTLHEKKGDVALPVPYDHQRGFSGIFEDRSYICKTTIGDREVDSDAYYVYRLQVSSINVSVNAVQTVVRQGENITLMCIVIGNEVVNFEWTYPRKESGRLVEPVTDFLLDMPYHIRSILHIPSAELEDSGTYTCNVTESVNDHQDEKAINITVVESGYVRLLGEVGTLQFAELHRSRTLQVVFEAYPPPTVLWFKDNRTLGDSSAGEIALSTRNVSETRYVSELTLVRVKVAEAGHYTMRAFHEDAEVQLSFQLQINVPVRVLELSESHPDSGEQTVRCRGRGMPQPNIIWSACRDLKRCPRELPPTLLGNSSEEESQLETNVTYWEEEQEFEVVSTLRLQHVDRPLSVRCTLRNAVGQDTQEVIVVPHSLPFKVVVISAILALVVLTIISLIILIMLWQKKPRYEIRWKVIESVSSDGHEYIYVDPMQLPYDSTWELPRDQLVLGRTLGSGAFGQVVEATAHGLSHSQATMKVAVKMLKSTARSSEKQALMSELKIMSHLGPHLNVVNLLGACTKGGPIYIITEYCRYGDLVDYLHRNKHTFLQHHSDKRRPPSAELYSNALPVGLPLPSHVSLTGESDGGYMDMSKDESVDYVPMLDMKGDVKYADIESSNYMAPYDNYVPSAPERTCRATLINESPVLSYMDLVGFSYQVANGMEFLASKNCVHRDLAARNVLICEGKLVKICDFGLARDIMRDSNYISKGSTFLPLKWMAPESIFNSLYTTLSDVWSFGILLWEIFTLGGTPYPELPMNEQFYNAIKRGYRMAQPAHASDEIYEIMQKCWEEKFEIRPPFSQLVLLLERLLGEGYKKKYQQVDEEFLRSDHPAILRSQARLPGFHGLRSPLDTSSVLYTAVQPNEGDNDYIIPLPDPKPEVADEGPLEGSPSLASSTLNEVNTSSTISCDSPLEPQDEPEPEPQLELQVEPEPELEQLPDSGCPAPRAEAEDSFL

[29] = Permeability across basolateral to apical side in human Caco2 cells expressing p-gp; assay type: ADME, cell-based; conditions: Caco-2, read-out: permeability
[30] = Permeability across apical to basolateral side in human Caco2 cells expressing p-gp; assay type: ADME, cell-based; conditions: Caco-2, read-out: permeability

SMILES: Nc1ncnc2c1c(Cc1cccc(NS(=O)(=O)c3c(F)cccc3F)c1)cn2C1CCCC1
- IC50 (Angiopoietin-1 receptor [1]): > 10000 nM

SMILES: COc1ccc(C)cc1NC(=O)Nc1cccc(C(=O)c2cn(C3CCCC3)c3ncnc(N)c23)c1
- IC50 [2]: 0.69 nM
- IC50 (Angiopoietin-1 receptor [1]): 8.8 nM
- hepatic extraction ratio [3]: 0.69
- efflux ratio [4]: 9.4

SMILES: Nc1ncnc2c1c(C(=O)c1cccc(NC(=O)Nc3ccc(Cl)cc3)c1)cn2C1CCCC1
- IC50 [2]: 4.6 nM
- IC50 (Angiopoietin-1 receptor [1]): 45 nM
- hepatic extraction ratio [3]: 0.7
- efflux ratio [4]: 17

SMILES: Cc1ccc(F)c(NC(=O)Nc2cccc(C(=O)c3cn(C4CCCC4)c4ncnc(N)c34)c2)c1
- IC50 [2]: 0.89 nM
- IC50 (Angiopoietin-1 receptor [1]): 12 nM
- hepatic extraction ratio [3]: 0.8
- efflux ratio [4]: 9.2

SMILES: Nc1ncnc2c1c(-c1nc3ccc(NS(=O)(=O)c4c(F)cccc4F)cc3[nH]1)cn2C1CCCC1
- IC50 [2]: 518 nM
- IC50 (Angiopoietin-1 receptor [1]): 568 nM
- hepatic extraction ratio [3]: 0.69

SMILES: CC(C)n1cc(C(=O)c2cccc(NC(=O)Nc3ccc(Cl)cc3)c2)c2c(N)ncnc21
- Stability (Rattus norvegicus): 27 mL/min/kg
- Activity (Mus musculus [9]): Non-toxic
- TGI (C6 [10]): Active
- inhibition in vivo at 10 mg/kg (C6 [11]): 70%
- inhibition in vivo at 33 mg/kg (C6 [12]): 60%
- bioavailability [13]: 100%
- inhibition in vivo at 10 mg/kg (C6 [14]): 40%
- Tmax [15]: 45 min
- Cmax [16]: 1720 ng/mL
- Vd [17]: 0.9 L/kg
- half-life [18]: 24 min
- clearance [19]: 38 mL/min/kg
- inhibition (Mus musculus [20]): Active
- hepatic extraction ratio [21]: 0.46
- hepatic extraction ratio [3]: 0.52
- IC50 [22]: > 3000 nM
- inhibition (INH) [23]: Active
- IC20 (Homo sapiens): 1000 nM
- Activity [24]: Toxic
- IC50 [25]: > 10000 nM
- Activity (Salmonella typhimurium): Non-toxic
- IC50 [26]: > 10000 nM
- solubility [27]: 35 µg/mL (≈ 78 µM)
- IC50 [8]: > 10000 nM
- IC50 [28]: 1400 nM
- Papp B→A [29]: 9.5 ×10⁻⁶ cm/s
- efflux ratio [4]: 1.5

SMILES: Nc1ncnc2c1c(C(=O)c1cccc(NC(=O)Nc3c(F)cccc3F)c1)cn2C1CCCC1
- IC50 [2]: 67 nM
- IC50 (Angiopoietin-1 receptor [1]): 361 nM
- Papp A→B [30]: 7.7 ×10⁻⁶ cm/s
- hepatic extraction ratio [3]: 0.83
- IC50 [8]: 3100 nM
- IC50 [28]: > 5000 nM
- efflux ratio [4]: 3.5

SMILES: Nc1ncnc2c1c(C(=O)c1cccc(NC(=O)Nc3ccc(Cl)cc3Cl)c1)cn2C1CCCC1
- IC50 [2]: 1.2 nM
- efflux ratio [4]: 1.9

Now from value to molecule:

- IC50 [2]: 769 nM
- IC50 (Angiopoietin-1 receptor [1]): 745 nM
SMILES: Nc1ncnc2c1c(C(=O)c1ccc(NS(=O)(=O)c3c(F)cccc3F)cc1)cn2C1CCCC1

- IC50 [2]: 254 nM
- IC50 (Angiopoietin-1 receptor [1]): 345 nM
SMILES: Nc1ncnc2c1c(C(=O)c1ccc(NC(=O)Nc3c(F)cccc3F)cc1)cn2C1CCCC1

- IC50 [2]: 112 nM
- IC50 (Angiopoietin-1 receptor [1]): 241 nM
- hepatic extraction ratio [3]: 0.9
- efflux ratio [4]: 3.2
SMILES: Nc1ncnc2c1c(-c1nc3ccc(NC(=O)Nc4c(F)cccc4F)cc3[nH]1)cn2C1CCCC1

- IC50 [2]: 253 nM
- IC50 (Angiopoietin-1 receptor [1]): 423 nM
- efflux ratio [4]: 4.7
SMILES: Nc1ncnc2c1c(C(=O)c1cccc(NS(=O)(=O)c3c(F)cccc3F)c1)cn2C1CCCC1

- IC50 [5]: > 3000 nM
- IC50 [6]: > 3000 nM
- IC50 (Angiopoietin-1 receptor [7]): 137 nM
- IC50 [8]: > 3000 nM
SMILES: COc1cc(-c2cn([C@H]3CC[C@H](N4CCN(C)CC4)CC3)c3ncnc(N)c23)ccc1NS(=O)(=O)c1ccccc1
